ChEMBL document CHEMBL4311975, “Exploration of the antibiotic potentiating activity of indolglyoxylpolyamines” (Eur J Med Chem, 2019)
Converted amounts (≈) assume the structure as drawn.

Columns and labels:
Staphylococcus aureus = experiment: Antibacterial activity against Staphylococcus aureus ATCC 25923 assessed as growth inhibition incubated for 18 hrs by broth dilution method; assay type: functional; conditions: ATCC 25923, 18 h
In short: (§1)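 Broth microdilution following CA-SFM recommendations. Inoculum was 10^5 CFU in Mueller-Hinton broth with two-fold serial drug dilutions. Plates were incubated 18 h at 37 °C. MIC was the lowest concentration giving complete inhibition of visible growth. Values are means, n = 3.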

[1] = test system: Staphylococcus intermedius; experiment: Antibacterial activity against Staphylococcus intermedius 1051997 assessed as growth inhibition incubated for 18 hrs by broth dilution method; assay type: functional; conditions: Staphylococcus intermedius, 1051997, 18 h; in short: as §1
Pseudomonas aeruginosa [2] = experiment: Antibacterial activity against Pseudomonas aeruginosa ATCC 27853 assessed as growth inhibition incubated for 18 hrs by broth dilution method; assay type: functional; conditions: ATCC 27853, 18 h; in short: as §1
Escherichia coli [3] = experiment: Antibacterial activity against Escherichia coli ATCC 25922 assessed as growth inhibition incubated for 18 hrs by broth dilution method; assay type: functional; conditions: ATCC 25922, 18 h; in short: as §1
Klebsiella pneumoniae [4] = experiment: Antibacterial activity against Klebsiella pneumoniae ATCC 700603 assessed as growth inhibition incubated for 18 hrs by resazurin dye based assay; assay type: functional; conditions: Klebsiella pneumoniae, 700603, 18 h
In short: (§2)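 Overnight cultures were diluted 40-fold in MHB and grown 1.5–2 h at 37 °C to mid-log phase. Cells were added at 5×10^5 CFU/mL final to two-fold compound dilutions (0.008–32 μg/mL final), in duplicate, for 18 h at 37 °C. Resazurin (0.001% final) was added for 2 h and MIC read by eye. Means, n = 2.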

Acinetobacter baumannii [5] = experiment: Antibacterial activity against Acinetobacter baumannii ATCC 19606 assessed as growth inhibition incubated for 18 hrs by resazurin dye based assay; assay type: functional; conditions: ATCC 19606 = CIP 70.34 = JCM 6841, 18 h; in short: as §2
Candida albicans = experiment: Antifungal activity against Candida albicans ATCC 90028 assessed as growth inhibition incubated for 36 hrs by resazurin dye based assay; assay type: functional; conditions: ATCC 90028, 36 h
In short: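 Yeast was grown 3 days on YPD agar at 30 °C. Colonies were suspended and diluted in YNB broth to 2.5×10^3 CFU/mL, then added to two-fold compound dilutions (0.008–32 μg/mL final), in duplicate. Plates stood 36 h at 35 °C without shaking. Means, n = 2.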

Cryptococcus neoformans = experiment: Antifungal activity against Cryptococcus neoformans ATCC 208821 assessed as growth inhibition incubated for 36 hrs by resazurin dye based assay; assay type: functional; conditions: ATCC 208821, 36 h
In short: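 Cryptococcus was grown 3 days on YPD agar at 30 °C, suspended, and diluted in YNB broth to 2.5×10^3 CFU/mL. Cells were exposed to 0.008–32 μg/mL compound (final), in duplicate, for 36 h at 35 °C without shaking. Resazurin (0.006% final) was added for a further 3 h. MIC was read from absorbance at OD570–600. Means, n = 2.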

Pseudomonas aeruginosa [6] = experiment: Potentiation of doxycycline-induced antibacterial activity against Pseudomonas aeruginosa ATCC 27853 assessed as concentration required to restore 2 ug/ml doxycycline activity measured after 18 hrs; assay type: functional
In short: (§3)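 Inoculum was 5×10^5 CFU in MHB with two-fold serial dilutions of adjuvant plus fixed doxycycline at 2 μg/mL. […] Repeated independently in triplicate.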

Pseudomonas aeruginosa [7] = experiment: Potentiation of erythromycin-induced antibacterial activity against Pseudomonas aeruginosa ATCC 27853 assessed as concentration required to restore 2 ug/ml erythromycin activity measured after 18 hrs; assay type: functional
Pseudomonas aeruginosa [8] = experiment: Potentiation of chloramphenicol-induced antibacterial activity against Pseudomonas aeruginosa ATCC 27853 assessed as concentration required to restore 2 ug/ml chloramphenicol activity measured after 18 hrs; assay type: functional
Pseudomonas aeruginosa [9] = experiment: Potentiation of nalidixic acid-induced antibacterial activity against Pseudomonas aeruginosa ATCC 27853 assessed as concentration required to restore 2 ug/ml nalidixic acid activity measured after 18 hrs; assay type: functional
Escherichia coli [10] = experiment: Potentiation of doxycycline-induced antibacterial activity against Escherichia coli ATCC 25922 assessed as concentration required to restore 2 ug/ml doxycycline activity measured after 18 hrs; assay type: functional; in short: as §3
Escherichia coli [11] = experiment: Potentiation of erythromycin-induced antibacterial activity against Escherichia coli ATCC 25922 assessed as concentration required to restore 2 ug/ml erythromycin activity measured after 18 hrs; assay type: functional
Escherichia coli [12] = experiment: Potentiation of chloramphenicol-induced antibacterial activity against Escherichia coli ATCC 25922 assessed as concentration required to restore 2 ug/ml chloramphenicol activity measured after 18 hrs; assay type: functional
Escherichia coli [13] = experiment: Potentiation of nalidixic acid-induced antibacterial activity against Escherichia coli ATCC 25922 assessed as concentration required to restore 2 ug/ml nalidixic acid activity measured after 18 hrs; assay type: functional
Klebsiella pneumoniae [14] = experiment: Potentiation of doxycycline-induced antibacterial activity against Klebsiella pneumoniae ATCC 13443 assessed as concentration required to restore 2 ug/ml doxycycline activity measured after 18 hrs; assay type: functional; in short: as §3
Klebsiella pneumoniae [15] = experiment: Potentiation of erythromycin-induced antibacterial activity against Klebsiella pneumoniae ATCC 13443 assessed as concentration required to restore 2 ug/ml erythromycin activity measured after 18 hrs; assay type: functional
Klebsiella pneumoniae [16] = experiment: Potentiation of chloramphenicol-induced antibacterial activity against Klebsiella pneumoniae ATCC 13443 assessed as concentration required to restore 2 ug/ml chloramphenicol activity measured after 18 hrs; assay type: functional
Klebsiella pneumoniae [17] = experiment: Potentiation of nalidixic acid-induced antibacterial activity against Klebsiella pneumoniae ATCC 13443 assessed as concentration required to restore 2 ug/ml nalidixic acid activity measured after 18 hrs; assay type: functional
Acinetobacter baumannii [18] = experiment: Potentiation of doxycycline-induced antibacterial activity against Acinetobacter baumannii AYE assessed as concentration required to restore 2 ug/ml doxycycline activity measured after 18 hrs; assay type: functional; in short: as §3
Acinetobacter baumannii [19] = experiment: Potentiation of erythromycin-induced antibacterial activity against Acinetobacter baumannii AYE assessed as concentration required to restore 2 ug/ml erythromycin activity measured after 18 hrs; assay type: functional
Acinetobacter baumannii [20] = experiment: Potentiation of chloramphenicol-induced antibacterial activity against Acinetobacter baumannii AYE assessed as concentration required to restore 2 ug/ml chloramphenicol activity measured after 18 hrs; assay type: functional
Acinetobacter baumannii [21] = experiment: Potentiation of nalidixic acid-induced antibacterial activity against Acinetobacter baumannii AYE assessed as concentration required to restore 2 ug/ml nalidixic acid activity measured after 18 hrs; assay type: functional
L6 = experiment: Cytotoxicity against rat L6 cells measured after 72 hrs by alamar blue assay; assay type: cell-based; conditions: L6, 72 h
In short: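 Rat L6 myoblasts, 4×10^4/well in RPMI 1640 with L-glutamine and 10% FBS, received seven 3-fold dilutions (90 to 0.123 μg/mL) for 72 h. Alamar Blue was added for 2 h and fluorescence read at ex 536/em 588 nm. Podophyllotoxin served as reference. Means, n = 2.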

[22] = Hemolytic activity against Sprague-Dawley rat RBC assessed as release of hemoglobin at 50 uM incubated for 1 hr relative to control; assay type: ADME, cell-based, Erythrocyte; conditions: red blood cells (erythrocytes), read-out: Activity
In short: (§4)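 Fresh Sprague-Dawley rat erythrocytes were washed in saline and resuspended at 2% v/v. Cells were incubated with compound in DMSO/PBS for 1 h at 37 °C, then centrifuged at 200 g, and supernatant absorbance read at 540 nm. Results were normalised to DMSO/PBS (0%) and 0.1% Triton X-100 (100%). Single-point testing used 50 μM; HC50 came from 10-point curves. Means of three experiments.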

[23] = Hemolytic activity against Sprague-Dawley rat RBC assessed as release of hemoglobin incubated for 1 hr; assay type: ADME, cell-based, Erythrocyte; conditions: red blood cells (erythrocytes); in short: as §4
[24] = Cytotoxicity against human HEK293 cells measured after 20 hrs by resazurin dye based fluorescence assay; assay type: cell-based
In short: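 HEK293 cells, 5,000/well in DMEM with 10% FBS, were exposed to compound for 20 h at 37 °C, 5% CO2. Resazurin (100 μM final) was added for 3 h, then fluorescence read at ex 560/em 590. Signal was normalised to tamoxifen (74 μg/mL, 0%) and untreated growth (100%), and CC50 came from dose-response fitting. Top dose 32 μg/mL. Means, n = 2.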

| MIC (Staphylococcus aureus) [µM] | MIC (Pseudomonas aeruginosa [2]) [µM] | MIC (Escherichia coli [3]) [µM] | MIC (Klebsiella pneumoniae [4]) [µM] | MIC (Acinetobacter baumannii [5]) [µM] | MIC (Candida albicans) [µM] | MIC (Cryptococcus neoformans) [µM] | Structure (SMILES) | Activity (Pseudomonas aeruginosa [6]) [µM] | Activity (Pseudomonas aeruginosa [7]) [µM] | Activity (Pseudomonas aeruginosa [8]) [µM] | Activity (Pseudomonas aeruginosa [9]) [µM] | Activity (Escherichia coli [10]) [µM] | Activity (Escherichia coli [11]) [µM] | Activity (Escherichia coli [12]) [µM] | Activity (Escherichia coli [13]) [µM] | Activity (Klebsiella pneumoniae [14]) [µM] | Activity (Klebsiella pneumoniae [15]) [µM] | Activity (Klebsiella pneumoniae [16]) [µM] | IC50 (L6) [µM] | hemolysis at 1 h, 50 µM [22] [%] | further results |
| --- | --- | --- | --- | --- | --- | --- | --- | --- | --- | --- | --- | --- | --- | --- | --- | --- | --- | --- | --- | --- | --- |
| 6.25 (≈ 4.39 µg/mL) | 100 (≈ 70.2 µg/mL) | 100 (≈ 70.2 µg/mL) | > 34 | > 34 | 17.2 (≈ 12.1 µg/mL) | 1.1 (≈ 0.773 µg/mL) | O=C(NCCCNCCCCNCCCNC(=O)C(=O)c1c[nH]c2cc(Br)ccc12)C(=O)c1c[nH]c2cc(Br)ccc12 | 6.25 to 12.5 | 200 | >200 | 50 | 6.25 | 50 | >200 | >200 | 6.25 | 50 | 200 | 7.7 | 91 | MIC [1]: 3.12 µM (≈ 2.2 µg/mL); Activity (Klebsiella pneumoniae [17]): 25 µM; Activity (Acinetobacter baumannii [18]): 25 µM; Activity (Acinetobacter baumannii [19]): 25 µM; Activity (Acinetobacter baumannii [20]): >200 µM; Activity (Acinetobacter baumannii [21]): 200 µM; HC50 at 1 h [23]: 20 µM |
| 25 | 100 | 50 | > 29.4 | > 29.4 | > 29.4 | 3.65 | O=C(NCCCNCCCCNCCCNC(=O)C(=O)c1c[nH]c2cc(Br)c(Br)cc12)C(=O)c1c[nH]c2cc(Br)c(Br)cc12.O=C(O)C(F)(F)F.O=C(O)C(F)(F)F | 25 |  |  |  |  |  |  |  |  |  |  | 6.03 | 88.7 | CC50 at 20 h [24]: 1.62 µM; HC50 at 1 h [23]: 17 µM |
| 15 (≈ 9.07 µg/mL) | > 200 | > 200 | > 38.4 | > 38.4 | 38.4 (≈ 23.2 µg/mL) | > 38.4 | COc1cccc2c(C(=O)C(=O)NCCCNCCCCNCCCNC(=O)C(=O)c3c[nH]c4c(OC)cccc34)c[nH]c12 | 3.75 to 7.5 | 100 | 30 | 60 | 3.75 | >200 | >200 | >200 | >200 | >200 | >200 | 62 | 0 | Activity (Klebsiella pneumoniae [17]): >200 µM; Activity (Acinetobacter baumannii [18]): 15 µM; Activity (Acinetobacter baumannii [19]): >200 µM; Activity (Acinetobacter baumannii [20]): >200 µM; Activity (Acinetobacter baumannii [21]): >200 µM; CC50 at 20 h [24]: 27.1 µM |
